We go through 7 molecules from ChEMBL document CHEMBL3132837, “VUT-MK142 : a new cardiomyogenic small molecule promoting the differentiation of pre-cardiac mesoderm into cardiomyocytes” (2013).

Calls of active or inactive are those of the source. The rule behind the calls is not given here.

Experiment [1] has as its system C2C12. Briefly: Cardiomyogenic activity in mouse C2C12 cells assessed as upregulation of ANF gene expression at 1 uM after 7 days by luciferase reporter assay relative to control. It counts as functional, cell-based. The essentials: (§1)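 P19 and C2C12 cells transiently transfected with rat ANF promoter firefly luciferase plasmid plus pRL-SV40 Renilla control one day before treatment. P19: 7 days in induction medium (MEM-alpha, 5% FBS). C2C12: 7 days in differentiation medium (2% horse serum), compound added at the switch. Compound 1 μM, DMSO 0.005% in all wells, media refreshed twice. Dual-luciferase read-out, Renilla-normalised, expressed relative to DMSO control; n=3–10 independent preparations; 10 nM retinoic acid in P19 as positive control.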
(In general: In a reporter assay the amount or activity of a reporter protein is the signal.)

In experiment [2] the test system is P19. Put plainly: Cardiomyogenic activity in mouse P19 cells assessed as upregulation of ANF gene expression at 1 uM after 7 days by luciferase reporter assay relative to control. It counts as functional, cell-based. The essentials: as §1
Experiment [3] can be described thus: Cardiomyogenesis in mouse cardiovascular progenitor cells assessed as upregulation of Mesp1 gene expression at 1 uM by RT-PCR analysis. It counts as functional.
Experiment [4] is described as follows: Cardiomyogenesis in mouse cardiovascular progenitor cells assessed as upregulation of tropomyosin gene expression at 1 uM by RT-PCR analysis. It counts as functional.
The nature of experiment [5]: Cardiomyogenesis in mouse cardiovascular progenitor cells assessed as upregulation of Gata4 gene expression at 1 uM by RT-PCR analysis. It counts as functional.
Experiment [6] is described as follows: Cardiomyogenesis in mouse cardiovascular progenitor cells assessed as upregulation of Eomes gene expression at 1 uM by RT-PCR analysis. Type of experiment: functional.
Experiment [7] can be described thus: Cardiomyogenesis in mouse cardiovascular progenitor cells assessed as upregulation of Mef2C gene expression at 1 uM by RT-PCR analysis. Type of experiment: functional.
A short description of experiment [8]: Cardiomyogenesis in mouse cardiovascular progenitor cells assessed as upregulation of Nkx2.5 gene expression at 1 uM by RT-PCR analysis. Type of experiment: functional.
Experiment [9] in a line: Cardiomyogenesis in mouse cardiovascular progenitor cells assessed as upregulation of brachyury gene expression at 1 uM by RT-PCR analysis. Type of experiment: functional.
The species entered for experiment [10] is Mus musculus. Briefly: Cardiomyogenesis in mouse cardiovascular progenitor cells assessed as formation of cardiac bodies with beating at 1 uM compound treated on day 5 to day 13 of myocardial differentiation commitment measured on day 11 to 13 by phase contrast microscopy relative to control. Type of experiment: functional. Conditions: Heart.
For experiment [11], the species on record is Mus musculus. Put plainly: Cardiomyogenesis in mouse cardiovascular progenitor cells assessed as formation of cardiac bodies at 1 uM compound treated on day 0 to day 5 of myocardial differentiation commitment by phase contrast microscopy relative to control. Type of experiment: functional. Conditions: Heart. The gist of the method:
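A5 CVPCs from newborn mouse hearts, grown in M15 on inactivated SNL76/7 feeders, aggregated into cardiac bodies in hanging drops (900 ± 50 cells per drop, 4.5 days), then plated on gelatine. Compound 1 μM or 0.005% DMSO present days 0–5. Beating CBs scored by microscopy for at least 20 days, 80 CBs per experiment, normalised daily to DMSO control.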

The test system of experiment [12] is C2C12. Briefly: Cardiomyogenic activity in mouse C2C12 cells assessed as upregulation of Nkx2.5 gene expression at 1 uM after 7 days by luciferase reporter assay relative to control. Type of experiment: functional. The gist of the method:
(§2)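 Nkx2.5 promoter firefly luciferase plasmid (pGL3b backbone) co-transfected with Renilla control one day before treatment. P19 cells treated in MEM-alpha/5% FBS induction medium; C2C12 cells treated in 2% horse serum differentiation medium. Compound 1 μM or 0.005% DMSO for 7 days, media refreshed twice. Dual-luciferase activity expressed as fold over DMSO control; paired two-tailed t-test on raw data.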

The test system of experiment [13] is P19. Briefly: Cardiomyogenic activity in mouse P19 cells assessed as upregulation of Nkx2.5 gene expression at 1 uM after 7 days by luciferase reporter assay relative to control. It counts as functional. The gist of the method:
as §2

The species entered for experiment [14] is Mus musculus. Put plainly: Cardiomyogenesis in mouse cardiovascular progenitor cells assessed as formation of cardiac bodies at 1 uM compound by phase contrast microscopy relative to control. To be noted: Heart.

With `CCNc1cc(Nc2ccc(OC)cc2)ncn1`, the result in the experiment with C2C12 [1] was Active.

In the case of `COc1ccc(Nc2cccc(NCCO)n2)cc1`, the outcome in the experiment on C2C12 [1] and in the experiment on P19 [2] was Active.

Regarding `COc1ccc(Nc2cc(NC3CCCCC3)ncn2)cc1`, the outcome (in [3]; in experiment [4]; in experiment [5]; in [6]; in the experiment filed under Mus musculus [11]) was inactive. The outcome (in experiment [7]; in experiment [8]; in [9]; in the experiment listed under Mus musculus [10]; in the experiment on C2C12 [1]; in the experiment on P19 [2]) was Active. For the same molecule, the result in the experiment listed under Mus musculus [14] was Active. Besides, the “fold change (FC)” value is recorded as 2.2 in the experiment on C2C12 [12] and 3.1 in the experiment on P19 [13].

For the molecule `COc1ccc(Nc2nccc(NCCO)n2)cc1` [CARDIOGENOL C], the “fold change (FC)” value in the experiment on C2C12 [12] was 1.4; in the experiment with P19 [13], 1.6. Also, the outcome with C2C12 [1] and in the experiment with P19 [2] was Active.

As to `COc1ccc(Nc2cc(NCCO)ncn2)cc1`, the outcome in the experiment with C2C12 [1] and with P19 [2] was Active.

For the molecule `CNc1cc(Nc2ccc(OC)cc2)ncn1`, the result in the experiment listed under Mus musculus [11], in the experiment with C2C12 [1], in the experiment with P19 [2] and in the experiment listed under Mus musculus [14] was inactive.

For `OCCNc1cccc(Nc2ccc(Oc3ccccc3)cc2)n1`, the outcome in the experiment on C2C12 [1] and with P19 [2] was inactive.
